Source: PubChem (several laboratories)
Mcl1-Bid inh = disrupts binding of human Mcl-1 to Bid peptide; Q07820; TR-FRET Mcl-1/Bid-Dy647 peptide binding, 1536-well; inhibition, % at 21.7 µM; actives 0.97% (n = 220,000); AID 1021;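 active means compounds that cut the binding signal by more than half at the single screening dose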;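 further: His-tagged Mcl-1 with europium anti-His antibody binding Bid BH3 peptide; 0% = Mcl-1 plus peptide wells and 100% = peptide-only wells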
Target sequence (Q07820 whole entry, looked up): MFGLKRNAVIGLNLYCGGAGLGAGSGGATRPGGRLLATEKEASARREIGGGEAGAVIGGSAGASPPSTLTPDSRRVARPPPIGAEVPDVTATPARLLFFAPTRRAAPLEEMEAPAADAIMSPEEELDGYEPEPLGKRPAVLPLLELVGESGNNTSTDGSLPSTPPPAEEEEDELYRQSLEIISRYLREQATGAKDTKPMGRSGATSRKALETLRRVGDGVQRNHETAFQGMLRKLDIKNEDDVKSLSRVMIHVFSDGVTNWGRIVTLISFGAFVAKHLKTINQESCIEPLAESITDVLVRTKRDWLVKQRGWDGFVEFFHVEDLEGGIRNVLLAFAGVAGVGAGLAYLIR
Mcl1-Noxa inh = Mcl-1/Noxa interaction inhibition; Q07820; actives 1.5% (n = 220,000); inhibition, % at 21.7 µM; TR-FRET Mcl-1/Noxa peptide binding, 2 h; AID 1022;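 active means compounds that cut the protein-peptide binding signal by more than 50% relative to plate controls in a single-dose test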;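 further: His-tagged Mcl-1 with rhodamine Noxa BH3 peptide and terbium anti-His antibody; 0% = Mcl-1 plus Noxa peptide wells and 100% = peptide-only wells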
Calpain2 inh = blocks pig calpain II enzyme activity. purified calpain II, fluorogenic peptide substrate, 30 min. inhibition, % at 16 µM. actives 0.37% (n = 220,000);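 active means inhibition above about 50%, limit read from the data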
Biofilm kill mix = mixture kills Candida albicans biofilm cells; C. albicans biofilm persisters + clotrimazole, fluorescence viability; primary screen in compound mixtures of four per well; inhibition, % at 7.6 µM; actives 0.02% (n = 120,000);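 active means inhibition above 30.3% in the primary screen of four-compound pools, then above 30% when the compound was retested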;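 further: compounds exposed to preformed 24 h biofilms for 48 h; 0% = untreated biofilm control and 100% = clotrimazole plus chlorhexidine kill blank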
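Assay system: C. albicans biofilms / Medium: RPMI/MOPS medium, pH 7.0 / Schedule: biofilm formation 24 h, compound exposure 48 h, 37 °C / Measured by: Alamar Blue fluorescence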
Mcl-1 Bim block = human Bim-Mcl-1 interaction inhibition | Q07820 | Bead-based flow cytometry, Bim peptide-Mcl-1 binding | inhibition, % at 10 µM | actives 0.1% (n = 190,000) | AID 1009; in the data active means inhibition above about 40%;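 further: 0% = no compound tracer wells and 100% = peptide blocker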
Arbovirus inh = arbovirus infection inhibition | inhibition, % at 10 µM | arbovirus infection cell-based antiviral screen | actives 0.37% (n = 200,000) | AID 1251; in the data active means inhibition above about 30%
The depositor's hits bear a star; · = not tested or not shown. Compounds with a hit are over-represented: about 2.8% of the library has one in this group of screens.

SMILES	Mcl1-Bid inh	Mcl1-Noxa inh	Calpain2 inh	Biofilm kill mix	Mcl-1 Bim block	Arbovirus inh
Cc1ccc(N2C(=O)C3ON(c4ccccc4)C(CC(C)C)C3C2=O)cc1 (stereo not drawn)	-13	9	22	19	·	·
COC(=O)C1=C(C(=O)OC)C(c2cc(Br)ccc2O)c2sc(=O)[nH]c2S1 (stereo not drawn)	7	87*	-7	16	-1	0
Nc1ccc(SCC(=O)Nc2cccc([N+](=O)[O-])c2)cc1	-33	-10	-16	14	0	-17
CCCCC1=CC2=CC(=O)C(C)(OC(=O)c3cnc4ccccc4n3)C(=O)C2=CO1 (stereo not drawn)	-17	62*	-38	18	·	·
O=S(=O)(O)c1nc2ccccc2n1Cc1cccc2ccccc12	16	14	18	7	·	·
CN(C)c1ccc(-c2n[nH]c(=S)n2-c2ccccc2)cc1	-36	51*	-97	-18	-3	-1
Cc1ccc(-c2nn(CCC(=O)NN3CCOCC3)c(=O)c3ccccc23)cc1	-9	-1	0	15	·	·
C/C=C\C=C/C(=O)Nc1cccc(C2=NOC3(C2)C[C@H](C(N)=O)N(C(=O)c2ccc(OC)cc2)C3)c1 (stereo partly drawn)	27	63*	-14	13	·	·
O=C(O)/C(=C\c1ccc(Cl)c([N+](=O)[O-])c1)c1ccc(S(=O)(=O)N2CCCCC2)s1	-6	56*	-38	14	-1	28
C=C(C)C(=O)Nc1cccc(C2=NOC3(C2)C[C@@H](C(N)=O)N(C(=O)/C=C/C=C/C)C3)c1 (stereo partly drawn)	-55	97*	23	16	·	·
COc1ccc(/C=C/C(=O)NC(=S)Nc2cc([N+](=O)[O-])ccc2O)cc1OC	13	93*	-38	-1	0	6
CC1=Nc2ccccc2/C1=C/c1sc(=S)n(-c2cccc(C(=O)O)c2)c1O	33	20	32	-1	·	-7
COc1ccc(NC(=O)c2cc(C3CC3)on2)c(OC)c1	85*	-5	14	·	-3	-1
O=C(Nc1ccc2oc(-c3cccnc3)nc2c1)c1ccc([N+](=O)[O-])o1	61*	67*	4	12	0	-17
CC(C)Cn1c2c(c(=O)[nH]c1=O)C(NS(=O)(=O)c1ccc(Cl)cc1)(C(F)(F)F)C(=O)N2 (stereo not drawn)	-77	-34	-4	13	·	·
COc1cc(/C=C2\SC(=S)NC2=O)ccc1OS(=O)(=O)c1ccccc1	-60	79*	62*	11	-13	-16
O=C(/C=C/c1ccc(Cl)c([N+](=O)[O-])c1)Nc1ccc(N2CCCC2)cc1	-39	75*	-66	14	-8	-11
Cc1cc(NC(=O)CSc2ncnc3sccc23)no1	-10	7	3	8	-1	1
CCOCCCn1c(C)nc2c(c1=O)c1nc3ccccc3nc1n2CCC1=CCCCC1	66*	12	-189	·	-3	-21
Cc1ccc(C(C)C)c(OCC(O)CN2CCN(CCO)CC2)c1 (stereo not drawn)	53*	32	-19	12	1	-6
COCCNC(=O)COc1cccc2c1OC(C)(C)C2	-18	3	2	9	0	15
CCOC(=O)/C(C#N)=N\Nc1cc(Cl)ccc1OC	-24	19	-25	-7	·	·
CCCCn1nnc(NC(=S)NC(=O)c2ccc(-c3cccc(Cl)c3Cl)o2)n1	-30	18	22	5	-1	-1
CN(C)S(=O)(=O)c1cccc(-c2nn(-c3ccccc3)cc2/C=C(\C#N)c2nc3ccccc3[nH]2)c1	5	4	-103	-7	-3	-1
O=C(NCCO)C(O)C(O)C(=O)NCCO (stereo not drawn)	-5	-14	-34	4	0	0
SMILES	Mcl1-Bid inh	Mcl1-Noxa inh	Calpain2 inh	Biofilm kill mix	Mcl-1 Bim block	Arbovirus inh
Cn1c(=O)c2cc(S(=O)(=O)Nc3cc(C(=O)O)cc(C(=O)O)c3)ccc2n(C)c1=O	-25	2	3	5	46*	0
O=C(CSc1ccc(-c2ccco2)nn1)c1ccccc1	-15	59*	4	8	-7	8
CC1CC(C)CN(C(=O)C(C)N(C)CC(=O)Nc2ccc(Cl)cc2)C1 (stereo not drawn)	37	9	25	10	-2	9
NC(=O)c1cnn2c(-c3cccc(C(F)(F)F)c3)ccnc12	98*	3	-125	17	·	·
c1ccc(COc2cccc(CNCc3ccccn3)c2)cc1	-15	24	16	12	-1	5
O=c1[nH]nc(SCc2ccccc2)n1C1CC2C=CC1C2 (stereo not drawn)	-11	8	27	23	·	·
N#Cc1c(-c2ccccc2)nc(-c2ccccc2)nc1N1CCOCC1	51*	24	-36	·	-1	-7
O=C(Nc1ccc(-c2cc3ccccc3oc2=O)c(Cl)c1)c1cccnc1	-12	-92	-52	·	-3	9
COc1cc(/C=C/C(=O)N2CCCc3ccccc32)cc(OC)c1OC	-2	26	6	13	-4	1
CCOC(=O)C1(Cc2cccc(F)c2)CCN(CC(O)CO)CC1 (stereo not drawn)	-13	0	-18	19	·	·
CCN(CC)c1ccc(NC(=O)c2cc3ccccc3o2)c(C)c1	-13	51*	-4	·	-2	11
CCc1ccc(S(=O)(=O)Nc2cc(SCC(=O)O)c(O)c3ccccc23)cc1	-29	56*	0	7	4	-4
CCCc1ccc(OCc2nc(-c3ccc(NC(=O)c4ccco4)cc3)no2)cc1	60*	7	-73	·	-6	-18
CC(=O)N1CCN(CC(=O)Nc2cccc(S(=O)(=O)N3CCCCCC3)c2)CC1	-19	9	9	6	-3	-2
COc1cc(NC(=O)c2noc3c2CCC3)c(OC)cc1Cl	-14	63*	-191	·	-3	3
O=C(Nc1ccc2nc3ccccc3nc2c1)c1ccccc1	33	81*	-63	5	7	-24
O=C1Nc2ccccc2S/C1=C/c1cccs1	-65	-24	-46	24	·	·
CCCOC(=O)Nc1cc(OC)ccc1[N+](=O)[O-]	-13	29	63*	14	-1	-2
NC(=O)CC(NC(=O)Cc1ccc(Br)cc1)c1ccc(NC2CCC2)c([N+](=O)[O-])c1 (stereo not drawn)	-50	51*	-61	0	·	·
Nc1nnc(CC(=O)N/N=C/c2cc([N+](=O)[O-])cc(Br)c2O)s1	-56	56*	-7	3	1	14
COCCCNC(=O)c1ccc2c3c(onc13)-c1ccccc1C2=O	-109	55*	7	29	·	·
CCCCCNC1=CC(=O)CC(c2ccccc2)C1 (stereo not drawn)	-43	0	20	·	0	-18
CC1(N(O)C=C2C=CC(=O)C=C2)CCCCC1=O (stereo not drawn)	-8	-15	8	6	·	·
O=C(/C=C/c1ccc(Br)o1)NC(c1ccccc1)c1ccccc1	-42	27	9	8	-3	3
Cc1cc(NC(=O)/C=C/c2ccco2)ccc1NC(=O)c1ccccc1	-52	18	-47	21	0	-15
O=c1oc(-c2cccs2)nc2sc3c(c12)CCCC3	-17	3	-64	·	27	34*
CN(C)c1ccc(/C=N/NC(=O)c2cc(-c3ccc4c(c3)OCO4)n[nH]2)cc1	1	60*	-221	19	·	·
